Converted amounts (≈) assume the structure as drawn.
Tests used:
Salmonella typhi [1] = assay: Antibacterial activity against 10^5 CFU/mL Salmonella typhi MTCC 733 after 24 hrs by agar streak dilution method; type: functional, Salmonella enterica subsp. enterica serovar Typhi; details: Salmonella enterica, MTCC 733, 24 h
Bacillus cereus [2] = assay: Antibacterial activity against 10^5 CFU/mL Bacillus cereus MTCC 619 after 24 hrs by disc diffusion technique; type: functional
Method in brief: (§1)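 Disc diffusion on Mueller–Hinton agar poured 5 mm deep. The surface was swabbed with a 10⁵ CFU/mL […] suspension. Filter-paper discs 6.25 mm in diameter were soaked in compound in DMSO and placed on the agar. Plates were incubated 24 h at 37 ± 1 °C, and the inhibition zone was measured in mm. A DMSO disc served as blank.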

Shigella flexneri [3] = assay: Antibacterial activity against 10^5 CFU/mL Shigella flexneri MTCC 1457 after 24 hrs by agar streak dilution method; type: functional; details: MTCC 1457, 24 h
Method in brief: (§2)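 Agar streak dilution. Stock 100 µg/mL in DMSO; graded amounts were mixed into molten nutrient agar and poured at 4–5 mm depth. Plates carried serial dilutions over […]. About 10⁵ CFU/mL of each bacterium was applied, and plates were incubated at 37 ± 1 °C for 24 h. MIC was read from the dilution series.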

Aspergillus clavatus [4] = assay: Antifungal activity against 10^5 CFU/mL Aspergillus clavatus MTCC 1323 after 48 hrs by agar streak dilution method; type: functional; details: MTCC 1323, 48 h
Method in brief: (§3)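 Agar streak dilution for fungi. Stock 100 µg/mL in DMSO; graded amounts were mixed into molten Sabouraud dextrose agar and poured at 4–5 mm depth. Serial dilutions ran over […]. About 10⁵ CFU/mL inoculum was applied, with incubation at 37 ± 1 °C for 48 h. MIC was read from the dilution series.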

Aspergillus niger [5] = assay: Antifungal activity against 10^5 CFU/mL Aspergillus niger MTCC 282 after 48 hrs by agar streak dilution method; type: functional; details: MTCC 282, 48 h; method in brief: as §3
Staphylococcus aureus [6] = assay: Antibacterial activity against 10^5 CFU/mL Staphylococcus aureus MTCC 96 after 24 hrs by disc diffusion technique; type: functional; method in brief: as §1
Aspergillus niger [7] = assay: Antifungal activity against 10^5 CFU/mL Aspergillus niger MTCC 282 after 48 hrs by disc diffusion technique; type: functional
Escherichia coli [8] = assay: Antibacterial activity against 10^5 CFU/mL Escherichia coli MTCC 739 after 24 hrs by agar streak dilution method; type: functional; details: MTCC 739, 24 h; method in brief: as §2
Klebsiella pneumoniae [9] = assay: Antibacterial activity against 10^5 CFU/mL Klebsiella pneumoniae MTCC 109 after 24 hrs by disc diffusion technique; type: functional; method in brief: as §1
Candida albicans [10] = assay: Antifungal activity against 10^5 CFU/mL Candida albicans MTCC 183 after 48 hrs by agar streak dilution method; type: functional; details: MTCC 183, 48 h; method in brief: as §3
Escherichia coli [11] = assay: Antibacterial activity against 10^5 CFU/mL Escherichia coli MTCC 739 after 24 hrs by disc diffusion technique; type: functional; method in brief: as §1
Proteus vulgaris [12] = assay: Antibacterial activity against 10^5 CFU/mL Proteus vulgaris MTCC 1771 after 24 hrs by agar streak dilution method; type: functional; details: MTCC 1771, 24 h; method in brief: as §2
Staphylococcus aureus [13] = assay: Antibacterial activity against 10^5 CFU/mL Staphylococcus aureus MTCC 96 after 24 hrs by agar streak dilution method; type: functional; details: MTCC 96, 24 h; method in brief: as §2
DU-145 = assay: Cytotoxicity against […] human DU145 cells after 48 hrs by SRB assay; type: functional; details: DU-145, 48 h
Method in brief: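 SRB assay in DU-145 cells grown in RPMI 1640 with 10% FBS and 2 mM L-glutamine. Cells were plated and held 24 h before addition of four 10-fold concentrations. After 48 h, cells were TCA-fixed, stained with 0.4% SRB and read at 540 nm. GI50, TGI and LC50 were derived against time-zero and control wells; each value is the mean of three experiments.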

Candida albicans [14] = assay: Antifungal activity against 10^5 CFU/mL Candida albicans MTCC 183 after 48 hrs by disc diffusion technique; type: functional
Aspergillus clavatus [15] = assay: Antifungal activity against 10^5 CFU/mL Aspergillus clavatus MTCC 1323 after 48 hrs by disc diffusion technique; type: functional
Shigella flexneri [16] = assay: Antibacterial activity against 10^5 CFU/mL Shigella flexneri MTCC 1457 after 24 hrs by disc diffusion technique; type: functional; method in brief: as §1
Aspergillus fumigatus [17] = assay: Antifungal activity against 10^5 CFU/mL Aspergillus fumigatus MTCC 343 after 48 hrs by agar streak dilution method; type: functional; details: MTCC 343, 48 h; method in brief: as §3
Proteus vulgaris [18] = assay: Antibacterial activity against 10^5 CFU/mL Proteus vulgaris MTCC 1771 after 24 hrs by disc diffusion technique; type: functional; method in brief: as §1
Salmonella typhi [19] = assay: Antibacterial activity against 10^5 CFU/mL Salmonella typhi MTCC 733 after 24 hrs by disc diffusion technique; type: functional, Salmonella enterica subsp. enterica serovar Typhi
Method in brief: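 Disc diffusion. Mueller-Hinton agar autoclaved 120 °C 30 min, poured 5 mm deep. Surface swabbed with 10⁵ CFU/mL suspension […]. 6.25 mm filter-paper discs soaked in compound in DMSO; DMSO-only disc as blank. Incubated 37 ± 1 °C, 24 h for bacteria or 48 h for fungi. Ciprofloxacin and ketoconazole discs as reference drugs. Inhibition zone measured in mm.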

Pseudomonas aeruginosa [20] = assay: Antibacterial activity against 10^5 CFU/mL Pseudomonas aeruginosa MTCC 741 after 24 hrs by disc diffusion technique; type: functional; method in brief: as §1
Klebsiella pneumoniae [21] = assay: Antibacterial activity against 10^5 CFU/mL Klebsiella pneumoniae MTCC 109 after 24 hrs by agar streak dilution method; type: functional; details: MTCC 109, 24 h; method in brief: as §2
Pseudomonas aeruginosa [22] = assay: Antibacterial activity against 10^5 CFU/mL Pseudomonas aeruginosa MTCC 741 after 24 hrs by agar streak dilution method; type: functional; details: MTCC 741, 24 h; method in brief: as §2
Bacillus cereus [23] = assay: Antibacterial activity against 10^5 CFU/mL Bacillus cereus MTCC 619 after 24 hrs by agar streak dilution method; type: functional; details: MTCC 619, 24 h; method in brief: as §2
Aspergillus fumigatus [24] = assay: Antifungal activity against 10^5 CFU/mL Aspergillus fumigatus MTCC 343 after 48 hrs by disc diffusion technique; type: functional

Q: Which results are given for `CC(=O)N1CCN(c2nc(Nc3ccc(C#N)c(C(F)(F)F)c3)nc(Oc3ccnc4ccccc34)n2)CC1`?
A: MIC (Salmonella typhi [1]): 100 µg/mL (≈ 187 µM); inhibition zone (IZ) (Bacillus cereus [2]): 24 mm; MIC (Shigella flexneri [3]): 25 µg/mL (≈ 46.8 µM); MIC (Aspergillus clavatus [4]): 12.5 µg/mL (≈ 23.4 µM); MIC (Aspergillus niger [5]): 100 µg/mL (≈ 187 µM); inhibition zone (IZ) (Staphylococcus aureus [6]): 26 mm; inhibition zone (IZ) (Aspergillus niger [7]): 21 mm; MIC (Escherichia coli [8]): 12.5 µg/mL (≈ 23.4 µM); inhibition zone (IZ) (Klebsiella pneumoniae [9]): 23 mm; MIC (Candida albicans [10]): 100 µg/mL (≈ 187 µM); inhibition zone (IZ) (Escherichia coli [11]): 24 mm; MIC (Proteus vulgaris [12]): 6.25 µg/mL (≈ 11.7 µM); MIC (Staphylococcus aureus [13]): 12.5 µg/mL (≈ 23.4 µM); GI50 (DU-145): 75.1 µM; LC50 (concentration giving 50% net cell kill relative to time zero) (DU-145): > 100 µM; TGI (DU-145): > 100 µM; inhibition zone (IZ) (Candida albicans [14]): 17 mm; inhibition zone (IZ) (Aspergillus clavatus [15]): 27 mm; inhibition zone (IZ) (Shigella flexneri [16]): 23 mm; MIC (Aspergillus fumigatus [17]): 100 µg/mL (≈ 187 µM); inhibition zone (IZ) (Proteus vulgaris [18]): 27 mm; inhibition zone (IZ) (Salmonella typhi [19]): 23 mm; inhibition zone (IZ) (Pseudomonas aeruginosa [20]): 24 mm; MIC (Klebsiella pneumoniae [21]): 50 µg/mL (≈ 93.5 µM); MIC (Pseudomonas aeruginosa [22]): 12.5 µg/mL (≈ 23.4 µM); MIC (Bacillus cereus [23]): 12.5 µg/mL (≈ 23.4 µM); inhibition zone (IZ) (Aspergillus fumigatus [24]): 21 mm

Q: With `CC(C)N1CCN(c2nc(Nc3ccc(C#N)c(C(F)(F)F)c3)nc(Oc3ccnc4ccccc34)n2)CC1` as the compound, how does the MIC (Salmonella typhi [1]) read?
A: 100 µg/mL (≈ 187 µM)

Q: What about the “inhibition zone (IZ)” value (Bacillus cereus [2]) of the same compound?
A: 22 mm

Q: And the MIC (Shigella flexneri [3])?
A: 50 µg/mL (≈ 93.5 µM)

Q: And the MIC (Aspergillus clavatus [4])?
A: 100 µg/mL (≈ 187 µM)

Q: And the MIC (Aspergillus niger [5])?
A: 100 µg/mL (≈ 187 µM)

Q: And the “inhibition zone (IZ)” value (Staphylococcus aureus [6])?
A: 23 mm

Q: And the “inhibition zone (IZ)” value (Aspergillus niger [7])?
A: <10 mm

Q: What about the MIC (Escherichia coli [8]) of the same compound?
A: 50 µg/mL (≈ 93.5 µM)

Q: What about the “inhibition zone (IZ)” value (Klebsiella pneumoniae [9]) of the same compound?
A: 21 mm

Q: And the MIC (Candida albicans [10])?
A: 100 µg/mL (≈ 187 µM)

Q: And the “inhibition zone (IZ)” value (Escherichia coli [11])?
A: 22 mm

Q: And the MIC (Proteus vulgaris [12])?
A: 100 µg/mL (≈ 187 µM)

Q: And the MIC (Staphylococcus aureus [13])?
A: 50 µg/mL (≈ 93.5 µM)

Q: And the GI50 (DU-145)?
A: > 100 µM

Q: And the LC50 (concentration giving 50% net cell kill relative to time zero) (DU-145)?
A: > 100 µM

Q: And the TGI (DU-145)?
A: > 100 µM

Q: What about the “inhibition zone (IZ)” value (Candida albicans [14]) of the same compound?
A: 18 mm

Q: What about the “inhibition zone (IZ)” value (Aspergillus clavatus [15]) of the same compound?
A: 17 mm

Q: What about the “inhibition zone (IZ)” value (Shigella flexneri [16]) of the same compound?
A: 21 mm

Q: And the MIC (Aspergillus fumigatus [17])?
A: 100 µg/mL (≈ 187 µM)

Q: And the “inhibition zone (IZ)” value (Proteus vulgaris [18])?
A: 21 mm

Q: What about the “inhibition zone (IZ)” value (Salmonella typhi [19]) of the same compound?
A: 21 mm

Q: And the “inhibition zone (IZ)” value (Pseudomonas aeruginosa [20])?
A: 22 mm

Q: And the MIC (Klebsiella pneumoniae [21])?
A: 100 µg/mL (≈ 187 µM)

Q: What about the MIC (Pseudomonas aeruginosa [22]) of the same compound?
A: 25 µg/mL (≈ 46.8 µM)

Q: What about the MIC (Bacillus cereus [23]) of the same compound?
A: 50 µg/mL (≈ 93.5 µM)

Q: What about the “inhibition zone (IZ)” value (Aspergillus fumigatus [24]) of the same compound?
A: 17 mm

Q: Which results are given for `N#Cc1ccc(Nc2nc(Oc3ccnc4ccccc34)nc(N3CCN(c4ccccn4)CC3)n2)cc1C(F)(F)F`?
A: MIC (Salmonella typhi [1]): 100 µg/mL (≈ 176 µM); inhibition zone (IZ) (Bacillus cereus [2]): 19 mm; MIC (Shigella flexneri [3]): 100 µg/mL (≈ 176 µM); MIC (Aspergillus clavatus [4]): 100 µg/mL (≈ 176 µM); MIC (Aspergillus niger [5]): 100 µg/mL (≈ 176 µM); inhibition zone (IZ) (Staphylococcus aureus [6]): 21 mm; inhibition zone (IZ) (Aspergillus niger [7]): <10 mm; MIC (Escherichia coli [8]): 100 µg/mL (≈ 176 µM); inhibition zone (IZ) (Klebsiella pneumoniae [9]): 17 mm; MIC (Candida albicans [10]): 100 µg/mL (≈ 176 µM); inhibition zone (IZ) (Escherichia coli [11]): 19 mm; MIC (Proteus vulgaris [12]): 100 µg/mL (≈ 176 µM); MIC (Staphylococcus aureus [13]): 100 µg/mL (≈ 176 µM); GI50 (DU-145): 85.9 µM; LC50 (concentration giving 50% net cell kill relative to time zero) (DU-145): > 100 µM; TGI (DU-145): > 100 µM; inhibition zone (IZ) (Candida albicans [14]): 13 mm; inhibition zone (IZ) (Aspergillus clavatus [15]): <10 mm; inhibition zone (IZ) (Shigella flexneri [16]): 16 mm; MIC (Aspergillus fumigatus [17]): 100 µg/mL (≈ 176 µM); inhibition zone (IZ) (Proteus vulgaris [18]): 16 mm; inhibition zone (IZ) (Salmonella typhi [19]): 15 mm; inhibition zone (IZ) (Pseudomonas aeruginosa [20]): 16 mm; MIC (Klebsiella pneumoniae [21]): 100 µg/mL (≈ 176 µM); MIC (Pseudomonas aeruginosa [22]): 100 µg/mL (≈ 176 µM); MIC (Bacillus cereus [23]): 100 µg/mL (≈ 176 µM); inhibition zone (IZ) (Aspergillus fumigatus [24]): 12 mm

From ChEMBL document CHEMBL1828552, “Synthesis and studies of novel 2-(4-cyano-3-trifluoromethylphenyl amino)-4-(quinoline-4-yloxy)-6-(piperazinyl/piperidinyl)-s-triazines as potential antimicrobial, antimycobacterial and anticancer agents” (2011)
